Assays:
[1] = test system: Mycobacterium tuberculosis; assay: Antimycobacterial activity against Mycobacterium tuberculosis H37Rv by agar dilution method; type: functional
How it was run: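 Agar dilution on Middlebrook 7H11 agar supplemented with OADC, following the NCCLS approach, using log-phase M. tuberculosis cultures. Run in triplicate. MIC was taken as the lowest concentration giving complete inhibition of growth.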

[2] = test system: HepG2; assay: Cytotoxicity against human HepG2 cells at 20 to 25 uM after 48 hrs by MTT assay; type: cell-based; details: hepg2, 48 h
How it was run: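 HepG2 cells were seeded at 2500/well and grown 24 h, then exposed to compound for 48 h. MTT (20 µL of a 5 mg/mL stock) was added for 2.5 h at 37 °C, and OD was read at 570 nm. Results are reported as % inhibition at a single concentration.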

[3] = Plasma clearance in Wistar rat at 10 mg/kg, iv administered as single bolus dose; type: ADME, organism-based; design: dose 10 mg/kg, route intravenous
How it was run: (§1)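 Male Wistar rats given a single iv bolus of 10 mg/kg in 20% propylene glycol, 10% cremophor ELP and 20% N-methylpyrrolidone in normal saline. Plasma was assayed by reverse-phase HPLC with PDA detection. Parameters came from plasma concentration–time data by non-compartmental analysis.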

[4] = Cmax in Wistar rat at 10 mg/kg, iv administered as single bolus dose; type: ADME, organism-based; design: dose 10 mg/kg, route intravenous; details: in vivo; how it was run: as §1
[5] = Tmax in Wistar rat at 50 mg/kg, po administered as single dose; type: ADME, organism-based; design: dose 50 mg/kg, route oral; details: in vivo
How it was run: (§2)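 Male Wistar rats got a single oral dose of 50 mg/kg as a suspension in 0.25% sodium CMC with Tween 80. Plasma was measured by reverse-phase HPLC with PDA detection and analysed non-compartmentally. AUC covered 10 h. Bioavailability was derived against a separate 10 mg/kg iv bolus dose in the same vehicle system as the iv study.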

[6] = Cmax in Wistar rat at 50 mg/kg, po administered as single dose; type: ADME, organism-based; design: dose 50 mg/kg, route oral; details: in vivo; how it was run: as §2
[7] = Elimination rate constant in Wistar rat at 10 mg/kg, iv administered as single bolus dose; type: ADME, organism-based; design: dose 10 mg/kg, route intravenous; details: in vivo; how it was run: as §1
[8] = test system: Rattus norvegicus; assay: (§3) AUC (0 to t) in Wistar rat at 50 mg/kg, po administered as single dose; type: ADME, organism-based, Plasma; design: dose 50 mg/kg, route oral; details: in vivo; how it was run: as §2
[9] = test system: Rattus norvegicus; assay: (§4) Oral bioavailability in Wistar rat at 50 mg/kg administered as single dose; type: ADME, organism-based; details: in vivo; how it was run: as §2
[10] = Volume of distribution in Wistar rat at 10 mg/kg, iv administered as single bolus dose; type: ADME, organism-based; design: dose 10 mg/kg, route intravenous; details: in vivo; how it was run: as §1
[11] = test system: Rattus norvegicus; assay: (§5) AUC (0 to t) in Wistar rat at 10 mg/kg, iv administered as single bolus dose; type: ADME, organism-based, Plasma; design: dose 10 mg/kg, route intravenous; details: in vivo; how it was run: as §1
[12] = test system: Mycobacterium tuberculosis; assay: Ratio of INH MIC to compound MIC for Mycobacterium tuberculosis H37Rv by agar dilution method; type: functional
[13] = Half life in Wistar rat at 10 mg/kg, iv administered as single bolus dose; type: ADME, organism-based; design: dose 10 mg/kg, route intravenous; details: in vivo; how it was run: as §1
[14] = as §3; type: ADME, organism-based, Plasma; design: dose 50 mg/kg, route oral; details: Wistar, plasma; how it was run: as §2
[15] = as §4; type: ADME, organism-based; details: Wistar, in vivo; how it was run: as §2
[16] = as §5; type: ADME, organism-based, Plasma; design: dose 10 mg/kg, route intravenous; details: Wistar, plasma; how it was run: as §1

Row | SMILES | MIC [1] | Activity [2] | further results
1 | Cc1c(CN2CCN(c3cccc(C(F)(F)F)c3)CC2)cc(-c2ccccc2)n1NC(=O)c1ccncc1 [SUDOTERB] | 0.25 µg/mL |  | 
2 | CC(C)c1ccc(C2SCCC(=O)N2NC(=O)c2ccncc2)cc1 (stereo not drawn) | 2.14 µM | 19% | 
3 | O=C(NN1C(=O)CCSC1Cc1ccco1)c1ccncc1 (stereo not drawn) | 41.2 µM | 18.6% | 
4 | CN(C)c1ccc(C2SCCC(=O)N2NC(=O)c2ccncc2)cc1 (stereo not drawn) | 8.78 µM | 4.6% | 
5 | O=C(NNCc1ccccc1)c1ccncc1 | 0.2 µg/mL |  | 
6 | COc1ccc(C2SCCC(=O)N2NC(=O)c2ccncc2)cc1 (stereo not drawn) | 4.54 µM | 12.6% | 
7 | O=C(NN1C(=O)CCSC1c1cccc(C(F)(F)F)c1)c1ccncc1 (stereo not drawn) | 0.52 µM | 26.4% | 
8 | O=C(NN1C(=O)CCSC1c1cccc(OCc2ccccc2)c1)c1ccncc1 (stereo not drawn) | 0.24 µM | 12.6% | 
9 | O=C(NN1C(=O)CCSC1c1ccccc1OCc1ccccc1)c1ccncc1 (stereo not drawn) | 0.24 µM | 10.6% | 
10 | O=C(NN1C(=O)CCSC1c1ccc(O)cc1)c1ccncc1 (stereo not drawn) | 18.9 µM | 10.7% | 
11 | O=C(NN=C1CCCCC1)c1ccncc1 | 0.0004 µM |  | 
12 | NNC(=O)c1ccncc1 [ISONIAZID] | 0.36 µM | 10% | clearance [3]: 0.21 mL/min/kg; Cmax [4]: 298000 ng/mL; Tmax [5]: 2 h; Cmax [6]: 52300 ng/mL; k el [7]: 6.67e-05 s⁻¹; AUCt [8]: 197090 ng·h/mL; F [9]: 17.36%; Vd [10]: 0.026 L; AUCt [11]: 684000 ng·h/mL
13 | O=C(NN1C(=O)CCSC1c1cccc(O)c1)c1ccncc1 (stereo not drawn) | 9.49 µM | 8.2% | 
14 | O=C(NN1C(=O)CCSC1c1ccc(F)cc1)c1ccncc1 (stereo not drawn) | 0.3 µM | 18.6% | 
15 | CC1(C)CC(=O)C2=C(C1)N(NC(=O)c1ccncc1)C1=C(C(=O)CC(C)(C)C1)C2c1ccccc1OCc1ccccc1 | 0.17 µM |  | 
16 | COc1ccccc1C1SCCC(=O)N1NC(=O)c1ccncc1 (stereo not drawn) | 9.08 µM | 15.2% | 
17 | Cc1cccc(C2SCCC(=O)N2NC(=O)c2ccncc2)c1 (stereo not drawn) | 9.56 µM | 8.6% | 
18 | COc1cc(C2SCCC(=O)N2NC(=O)c2ccncc2)ccc1O (stereo not drawn) | 8.7 µM | 16.11% | 
19 | O=C(NN1C(=O)CCSC1Cc1ccc([N+](=O)[O-])o1)c1ccncc1 (stereo not drawn) | 4.48 µM | 38.6% | 
20 | C/C(=N\NC(=O)c1ccncc1)c1ccc(NC(=S)Nc2ccc(F)cc2)cc1 | 0.45 µM |  | 

Row | SMILES | MIC [1] | Activity [2] | further results
21 | O=C(NN1C(=O)CCSC1c1ccccc1)c1ccncc1 (stereo not drawn) | 9.9 µM | 10.6% | 
22 | COc1cc(C2SCCC(=O)N2NC(=O)c2ccncc2)cc(OC)c1OC (stereo not drawn) | 7.76 µM | 8.6% | 
23 | Cc1ccccc1C1SCCC(=O)N1NC(=O)c1ccncc1 (stereo not drawn) | 9.56 µM | 12.6% | 
24 | C/C(=N/NC(=O)c1ccncc1)c1cccc(CN2CCNCC2)c1O | 0.56 µM |  | 
25 | Cc1ccc(C2SCCC(=O)N2NC(=O)c2ccncc2)cc1 (stereo not drawn) | 9.56 µM | 12.4% | 
26 | O=C(NN1C(=O)CCSC1c1ccccc1[N+](=O)[O-])c1ccncc1 (stereo not drawn) | 2.12 µM | 28.8% | 
27 | O=C(NN1C(=O)CCSC1c1ccccc1Cl)c1ccncc1 (stereo not drawn) | 1.15 µM | 20.6% | 
28 | O=C(NN1C(=O)CCSC1c1ccccc1Br)c1ccncc1 (stereo not drawn) | 0.25 µM | 22.2% | 
29 | O=C(NN1C(=O)CCSC1c1cccc(F)c1)c1ccncc1 (stereo not drawn) | 0.6 µM | 16.4% | 
30 | COc1cccc(C2SCCC(=O)N2NC(=O)c2ccncc2)c1 (stereo not drawn) | 9.08 µM | 10.4% | 
31 | O=C(NN1C(=O)CCSC1c1ccc(Cl)cc1)c1ccncc1 (stereo not drawn) | 0.575 µM | 26.8% | 
32 | O=C(NN1C(=O)CCSC1c1cccc([N+](=O)[O-])c1)c1ccncc1 (stereo not drawn) | 0.56 µM | 28.6% | 
33 | O=C(NN1C(=O)CCSC1c1ccccc1O)c1ccncc1 (stereo not drawn) | 19 µM | 8.6% | 
34 | O=C(NN1C(=O)CCSC1c1ccc(Br)cc1)c1ccncc1 (stereo not drawn) | 0.5 µM | 18.4% | 
35 | O=C(NN1C(=O)CCSC1c1ccc([N+](=O)[O-])cc1)c1ccncc1 (stereo not drawn) | 1.11 µM | 32% | 
36 | O=C(NN1C(=O)CCSC1c1ccc(C(F)(F)F)cc1)c1ccncc1 (stereo not drawn) | 0.13 µM | 20.6% | 
37 | O=C(NN1C(=O)CCSC1c1ccc(OCc2ccccc2)cc1)c1ccncc1 (stereo not drawn) | 0.12 µM | 8.8% | Ratio [12]: 3; clearance [3]: 22.5 mL/min/kg; Cmax [4]: 5290 ng/mL; Tmax [5]: 3 h; Cmax [6]: 1310 ng/mL; k el [7]: 0.000172 s⁻¹; half-life [13]: 1.14 h; AUC(0-t) [14]: 5870 ng·h/mL; bioavailability [15]: 16.7%; Vd [10]: 1.99 L; AUC(0-t) [16]: 7500 ng·h/mL
38 | O=C(NN1C(=O)CCSC1c1ccccc1F)c1ccncc1 (stereo not drawn) | 0.6 µM | 18.6% | 
39 | O=C(NN1C(=O)CCSC1c1ccccc1C(F)(F)F)c1ccncc1 (stereo not drawn) | 0.52 µM | 24.2% | 
40 | O=C(c1ccncc1)N1N=CCC1(O)C(F)(F)F (stereo not drawn) | 0.77 µM |  | 

Source: ChEMBL document CHEMBL2021787 (Bioorg Med Chem Lett, 2012)
